An excerpt weighted towards active compounds, which were near 3.1% of everything screened.
Ecoli rRNA inh – inhibits bacterial ribosomal RNA function over humanized ribosomes; AID 720706; E. coli WT GFP vs humanized-ribosome RFP mutants, fluorescence, 24 h; hits give low values; DMSO median 0, no signal -100; GFP signal change (wild-type ribosome), % (test concentration not listed); 350,000 tested, 1.6% active;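 active = significant combined selectivity score with lowered wild-type GFP, culture density cut under 30%, mutant RFP and density less affected; inactive = any of these conditions unmet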
DENV2 CPE rescue – DENV2-induced cell death inhibition | DENV2-infected cells, cytopathic effect rescue, plate reader | 350,000 tested, 1.7% active | CPE inhibition, % at 9.99 µM; in the data active = CPE inhibition above about 20%, passing the limit was not always enough; inconclusive = no clear call, values can overlap the other calls; tested in BHK-21 cells
Cneo AK release – causes C. neoformans cell lysis; adenylate kinase release luminescence, 4 h; normalised: neutral wells 0, clomiphene wells 100; AID 651654; 360,000 tested, 0.2% active; lysis activity, % at 15 µM;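 active = mean lysis activity across replicates of at least 80%, whatever share of replicates individually reach that level; inactive = mean lysis activity below 80%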
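Assay system: C. neoformans cells. Amount: yeast cell density of 5 × 10^6 cells/mL. Technique: AK luminescence. Buffer or medium: YPD. Times: static 4 h at 37 °C with compound, 1 h detection. Dosing: single-point compound dose. Read-out: lysis from increased AK signal.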
E-sel inducer – E-selectin induction on HUVECs; activation, % at 7.58 µM; P16581; 260,000 tested, 0.37% active; AID 686992; HUVEC E-selectin immunofluorescence imaging; normalized: neutral wells 0, TNF-alpha wells 100;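 active = mean E-selectin-positive cell signal at least 10% of the positive control, reached in at least 60% of replicates, without over 20% cell loss; inconclusive = no rule given, readout overlaps actives, possibly toxicity-flagged; inactive = the rest, including those meeting only one limit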
Target sequence (P16581 whole entry, looked up): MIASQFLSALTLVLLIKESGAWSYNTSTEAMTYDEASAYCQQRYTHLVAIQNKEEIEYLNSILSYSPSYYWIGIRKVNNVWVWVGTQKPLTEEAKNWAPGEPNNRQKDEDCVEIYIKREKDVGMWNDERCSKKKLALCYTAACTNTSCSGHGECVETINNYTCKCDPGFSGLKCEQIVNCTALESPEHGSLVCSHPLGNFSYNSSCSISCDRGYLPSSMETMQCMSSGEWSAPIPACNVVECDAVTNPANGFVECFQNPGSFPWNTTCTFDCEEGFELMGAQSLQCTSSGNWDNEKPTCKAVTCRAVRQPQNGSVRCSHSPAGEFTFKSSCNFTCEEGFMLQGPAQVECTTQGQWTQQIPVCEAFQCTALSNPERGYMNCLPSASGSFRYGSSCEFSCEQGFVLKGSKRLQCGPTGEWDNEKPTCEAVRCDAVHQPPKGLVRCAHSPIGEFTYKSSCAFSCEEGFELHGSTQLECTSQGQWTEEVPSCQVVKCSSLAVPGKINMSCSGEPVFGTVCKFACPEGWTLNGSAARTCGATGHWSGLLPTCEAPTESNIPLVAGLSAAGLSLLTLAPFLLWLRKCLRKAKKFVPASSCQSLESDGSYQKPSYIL
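Assay system: HUVEC, human umbilical vein endothelial cells / Amount: 3,000 HUVEC/well / Controls: TNF-alpha positive control, DMSO neutral control / Compound dosing: single concentration / Medium: EGM-2 over gelatin coat / Evaluation: percent E-selectin-positive cells / Signal: immunofluorescence imaging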
miR122 inh – inhibitors of miR-122 in Huh7 cells | Huh7 miR-122 Renilla luciferase sensor, 48 h; neutral wells = 0, positive control = 100 | activation (reporter increase), % at 12.5 µM | 340,000 tested, 0.3% active;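 active = mean replicate activation score at least 90 and every replicate individually at or above 90; inconclusive = only one of the two criteria met; inactive = neither criterion met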;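 also: higher luciferase means less miR-122 activity so hits act as miR-122 inhibitors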
Numbers stand for hits; [ ] = remark or other dose.

How did Cc1nn(Cc2ccccc2)c(C)c1NC(=O)CSc1nnc(-c2cc(Cl)ccc2O)n1C do in these assays?
Ecoli rRNA inh: -20; DENV2 CPE rescue: inactive; Cneo AK release: inactive; miR122 inh: inactive

Results for Cn1c2ccccc2c2ccc3c(c21)C(=O)C=CC3=O ?
Ecoli rRNA inh: -25; DENV2 CPE rescue: inactive; E-sel inducer: inactive; miR122 inh: inactive

Results for COCC(=O)Nc1ccc2c(c1)[C@@H]1C[C@H](CC(=O)NCc3cccnc3)O[C@@H](CO)[C@@H]1O2 ?
Ecoli rRNA inh: inactive; DENV2 CPE rescue: inactive; Cneo AK release: inactive; E-sel inducer: inactive; miR122 inh: inactive

What do the screens show for `COCC(=O)N(C)C[C@@H]1Oc2ncc(Br)cc2C(=O)N([C@H](C)CO)C[C@@H]1C`?
Ecoli rRNA inh: inactive; E-sel inducer: inactive; miR122 inh: inactive

Results for C[C@H](CO)N1C[C@H](C)[C@@H](CN(C)C(=O)CCC(F)(F)F)OCCCC[C@H](C)Oc2ccc(NC(=O)CCCN(C)C)cc2C1=O ?
Ecoli rRNA inh: inactive; DENV2 CPE rescue: inconclusive; Cneo AK release: inactive; E-sel inducer: inactive; miR122 inh: inactive

Results for CCC(C)c1ccc(NC(=O)NCCN2CCCCC2)cc1 (centres undefined) ?
Ecoli rRNA inh: inactive; DENV2 CPE rescue: 29.7; Cneo AK release: inactive; miR122 inh: inactive

Results for COc1ccccc1N/C(=N/S(=O)(=O)c1ccc(C)cc1)c1ccccc1 ?
Ecoli rRNA inh: inactive; DENV2 CPE rescue: inactive; Cneo AK release: inactive; E-sel inducer: inactive; miR122 inh: 135

Results for CC(C)c1ccc(NC(=O)Nc2nc(C(N)CCc3ccccc3)cs2)cc1 (centres undefined) ?
Ecoli rRNA inh: inactive; DENV2 CPE rescue: 37; Cneo AK release: inactive; E-sel inducer: inactive; miR122 inh: inactive

Results for O=C(NCCN1CCN(Cc2ccccc2)CC1)Nc1cc(Cl)cc(Cl)c1 ?
Ecoli rRNA inh: -49.2; DENV2 CPE rescue: inactive; Cneo AK release: inactive; E-sel inducer: inactive; miR122 inh: inactive

How did CCOC(=O)Nc1ccc(S(=O)(=O)N2CCOCC2)cc1 do in these assays?
Cneo AK release: inactive; miR122 inh: inactive

How did COc1ccc(OCCNS(=O)(=O)c2ccc3oc4ccccc4c3c2)cc1 do in these assays?
Cneo AK release: inactive; miR122 inh: inactive

Results for CNc1cncc(-c2cccc(NS(C)(=O)=O)c2)n1 ?
Ecoli rRNA inh: inactive; DENV2 CPE rescue: inactive; Cneo AK release: inactive; E-sel inducer: inactive; miR122 inh: inactive

Results for C[C@H]1CN([C@@H](C)CO)C(=O)c2cc(N(C)C)ccc2O[C@@H]1CN(C)S(=O)(=O)c1cn(C)cn1 ?
Ecoli rRNA inh: inactive; DENV2 CPE rescue: inactive; Cneo AK release: inactive; E-sel inducer: inactive; miR122 inh: inactive

What do the screens show for `Nc1c(/C=C2/C=CC(=O)C(O)=C2)c(=O)nc2sc(CC(=O)N3CCOCC3)nn12`?
Ecoli rRNA inh: inactive; DENV2 CPE rescue: 31; Cneo AK release: inactive

How did Cc1ccc(-c2ccc(=O)n(Cc3c(F)cccc3Cl)n2)cc1 do in these assays?
Ecoli rRNA inh: -26.6; DENV2 CPE rescue: inactive; Cneo AK release: inactive; E-sel inducer: inactive

How did O=C(Nc1nnc([C@H]2C[C@H](O)[C@@H](CO)O2)s1)c1ccccc1F do in these assays?
Ecoli rRNA inh: inactive; DENV2 CPE rescue: 29; Cneo AK release: inactive; E-sel inducer: inactive; miR122 inh: inactive

How did COc1ccccc1CNC(=O)C[C@H]1C[C@@H]2c3cc(N(C)C)ccc3O[C@@H]2[C@@H](CO)O1 do in these assays?
Ecoli rRNA inh: inactive; DENV2 CPE rescue: inactive; Cneo AK release: inactive; E-sel inducer: inactive; miR122 inh: inactive

How did C[C@@H]1CN([C@H](C)CO)C(=O)c2cc(NC(=O)c3ccncc3)ccc2O[C@@H](C)CCCCO[C@H]1CN(C)C(=O)Nc1cccc2ccccc12 do in these assays?
Ecoli rRNA inh: inactive; DENV2 CPE rescue: inactive; Cneo AK release: inactive; E-sel inducer: inactive; miR122 inh: inactive

How did C[C@H]1CN([C@@H](C)CO)C(=O)c2cc(/C=C/c3ccccc3)cnc2O[C@@H]1CN(C)C(=O)C1CC1 do in these assays?
Ecoli rRNA inh: inactive; E-sel inducer: inactive; miR122 inh: inactive

What do the screens show for `CC(C)NC(=O)N(C)C[C@H]1OCCCC[C@@H](C)Oc2ccc(NS(=O)(=O)c3cn(C)cn3)cc2C(=O)N([C@H](C)CO)C[C@H]1C`?
Ecoli rRNA inh: inactive; DENV2 CPE rescue: inactive; Cneo AK release: inactive; miR122 inh: inactive

How did CNC[C@@H]1Oc2ncccc2C(=O)N(C)C[C@H]1C do in these assays?
Ecoli rRNA inh: inactive

How did CCCC(=O)N1CCC2(CC1)CN[C@@H](CO)c1c2c2ccc(OC)cc2n1C do in these assays?
Ecoli rRNA inh: inactive

What do the screens show for `COc1ccc(CCNC(=O)Nc2nc(C(N)Cc3ccccc3)cs2)cc1OC` (centres undefined)?
Ecoli rRNA inh: inactive; DENV2 CPE rescue: inactive; Cneo AK release: inactive; E-sel inducer: inactive; miR122 inh: inactive

How did CO[C@H]1CN(C)C(=O)c2ccc(NC(=O)c3ccc(F)cc3)cc2OC[C@H](C)N(C)C[C@@H]1C do in these assays?
Ecoli rRNA inh: inactive; DENV2 CPE rescue: inactive; E-sel inducer: inactive

What do the screens show for `CC(=O)NNC(=O)CSc1nnc(-c2ccccc2)c(-c2ccccc2)n1`?
Ecoli rRNA inh: inactive; DENV2 CPE rescue: inactive; Cneo AK release: 93; E-sel inducer: inactive; miR122 inh: inactive

What do the screens show for `Cc1noc(C)c1S(=O)(=O)Nc1ccc2c(c1)C(=O)N([C@H](C)CO)C[C@H](C)[C@H](CN(C)C(=O)Nc1ccccc1)OCCCC[C@@H](C)O2`?
Ecoli rRNA inh: inactive; DENV2 CPE rescue: 89; Cneo AK release: inactive; E-sel inducer: inactive; miR122 inh: inactive

Results for CN1c2ccc(-c3ccc(F)cc3)cc2[C@H]2[C@H](CCN2S(=O)(=O)c2cccc(F)c2)[C@H]1CO ?
Ecoli rRNA inh: inactive; DENV2 CPE rescue: inactive; Cneo AK release: 104; E-sel inducer: inactive; miR122 inh: 144[16.7 µM]

Results for Cc1noc(C)c1S(=O)(=O)Nc1ccc2c(c1)CC(=O)N([C@H](C)CO)C[C@@H](C)[C@H](CN(C)C(=O)Nc1cccc3ccccc13)O2 ?
Ecoli rRNA inh: inactive; DENV2 CPE rescue: inactive; Cneo AK release: inactive; E-sel inducer: 32.1; miR122 inh: inactive

Results for CC(C)NC(=O)Nc1ccc2c(c1)CC(=O)N([C@@H](C)CO)C[C@@H](C)[C@@H](CN(C)Cc1ccc(Cl)c(Cl)c1)O2 ?
Ecoli rRNA inh: inactive; DENV2 CPE rescue: inactive; Cneo AK release: inactive; E-sel inducer: inactive; miR122 inh: inactive

What do the screens show for `CC(C)(C)NC(=O)COc1coc(CN2CCN(Cc3ccccc3)CC2)cc1=O`?
Ecoli rRNA inh: inactive; DENV2 CPE rescue: 57; Cneo AK release: inactive; E-sel inducer: inactive; miR122 inh: inactive

Results for CO[C@H]1CN(C)C(=O)c2cc(NS(C)(=O)=O)ccc2OC[C@@H](C)N(C(=O)CN(C)C)C[C@@H]1C ?
Ecoli rRNA inh: inactive; DENV2 CPE rescue: inactive; Cneo AK release: inactive; E-sel inducer: inactive; miR122 inh: inactive

Bioassay records deposited in PubChem by Broad Institute.
